Reference: ChEMBL document CHEMBL1153840, “Targeting of the Brucella suis virulence factor histidinol dehydrogenase by histidinol analogues results in inhibition of intramacrophagic multiplication of the pathogen” (Antimicrob Agents Chemother, 2007)
Calls of active or inactive are those of the source. No cut-off for these calls is given here.

Tests used:
Brucella suis [1] = experiment: Antibacterial activity against Brucella suis 1330 assessed as reduction in bacterial growth in minimal medium after 96 hrs relative to control; type: functional
Histidinol dehydrogenase = biological target: T1, Histidinol dehydrogenase (Brucella suis biovar 1 (strain 1330), UniProt Q8G2R2); experiment: Inhibition of Brucella suis histidinol dehydrogenase
T1 sequence (Q8G2R2 whole entry): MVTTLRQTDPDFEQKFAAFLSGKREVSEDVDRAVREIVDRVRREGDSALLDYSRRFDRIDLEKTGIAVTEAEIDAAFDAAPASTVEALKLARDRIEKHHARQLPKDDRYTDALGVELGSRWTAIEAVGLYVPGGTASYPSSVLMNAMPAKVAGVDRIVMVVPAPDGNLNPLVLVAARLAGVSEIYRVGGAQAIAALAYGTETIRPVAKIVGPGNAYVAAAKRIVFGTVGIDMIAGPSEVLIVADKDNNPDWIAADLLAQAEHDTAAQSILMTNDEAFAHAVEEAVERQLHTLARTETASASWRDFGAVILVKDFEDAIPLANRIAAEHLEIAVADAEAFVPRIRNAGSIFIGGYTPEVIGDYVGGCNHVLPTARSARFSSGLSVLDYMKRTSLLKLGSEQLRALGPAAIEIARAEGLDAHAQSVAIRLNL

Brucella suis [2] = experiment: Inhibition of intracellular replication of Brucella suis 1330 in human THP1 cells assessed as reduction in number of viable intracellular bacteria at 25 uM treated 90 mins postinfection measured 24 hrs postinfection relative to control; type: functional, organism-based; details: THP-1
Brucella suis [3] = experiment: Antibacterial activity against Brucella suis 1330 in minimal medium after 96 hrs; type: functional, organism-based
Brucella suis [4] = experiment: Growth inhibition of Brucella suis 1330 in minimal medium containing 1 mM histidine at 100 uM after 96 hrs; type: functional, organism-based
Brucella suis [5] = experiment: Growth inhibition of Brucella suis 1330 in minimal medium devoid of 1 mM histidine at 100 uM after 96 hrs; type: functional, organism-based
Brucella suis [6] = experiment: Antibacterial activity against Brucella suis 1330 assessed as reduction in bacterial intramacrophagic multiplication in human THP1 cells at 25 uM treated 90 mins postinfection measured 24 hrs postinfection relative to control; type: functional, THP-1
THP-1 = experiment: Toxicity against human THP1 cells at 25 uM after 48 hrs by trypan blue exclusion method; type: cell-based; details: thp-1, 48 h
Summary of the method: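 Infected THP1 macrophage-like cells are stained with trypan blue at 48 h postinfection, at the drug concentrations used in the intracellular assay.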

Brucella suis [7] = experiment: Antibacterial activity against Brucella suis 1330 in minimal medium at 100 uM after 96 hrs; type: functional, organism-based

SMILES	fold change (FC) (Brucella suis [1])	IC50 (Histidinol dehydrogenase) [nM]	Activity (Brucella suis [2])	inhibition (Brucella suis [3])	Activity (Brucella suis [4])	Activity (Brucella suis [5])	fold change (FC) (Brucella suis [6])	Activity (THP-1)	inhibition (Brucella suis [7])
Cl.Cl.N[C@@H](Cc1c[nH]cn1)C(=O)Cc1ccc(F)cc1F	12	6	–	–	–	–	–	–	–
Cl.Cl.N[C@@H](Cc1c[nH]cn1)C(=O)Cc1ccccc1	12	6	–	–	–	–	–	–	–
Cl.Cl.N[C@@H](Cc1c[nH]cn1)C(=O)Cc1ccc(OCc2ccccc2)cc1	12	–	Active	–	–	–	–	–	–
Cl.Cl.N[C@@H](Cc1c[nH]cn1)C(=O)Cc1ccc(-c2ccccc2)cc1	12	6	Active	Dose-dependent effect	inactive	Active	50	Non-toxic	Active
Cl.Cl.N[C@@H](Cc1c[nH]cn1)C(=O)Cc1ccc(Oc2ccccc2)cc1	12	6	–	–	–	–	–	–	–
Cl.Cl.N[C@@H](Cc1c[nH]cn1)C(=O)Cc1ccc2c(c1)OCO2	12	6	–	–	–	–	–	–	–
Cl.Cl.N[C@@H](Cc1c[nH]cn1)C(=O)Cc1c(F)c(F)c(F)c(F)c1F	12	6	–	–	–	–	–	–	–
Cl.Cl.N[C@@H](Cc1c[nH]cn1)C(=O)Cc1ccc(Cl)cc1	12	6	Active	Dose-dependent effect	–	–	50	Non-toxic	Active
Cl.Cl.N[C@@H](Cc1c[nH]cn1)C(=O)Cc1ccc(F)cc1	12	6	–	–	–	–	–	–	Active
Cl.Cl.N[C@@H](Cc1c[nH]cn1)C(=O)Cc1ccc(Br)cc1	12	–	Active	Dose-dependent effect	–	–	50	Non-toxic	Active
COc1ccc(CC(=O)[C@@H](N)Cc2c[nH]cn2)cc1.Cl.Cl	12	6	–	–	–	–	–	–	–
Cc1ccc(CC(=O)[C@@H](N)Cc2c[nH]cn2)cc1.Cl.Cl	12	6	–	–	–	–	–	–	–
Cl.Cl.N[C@@H](Cc1c[nH]cn1)C(=O)Cc1cccc2ccccc12	12	6	–	–	–	–	–	–	–
Cl.Cl.N[C@@H](Cc1c[nH]cn1)C(=O)Cc1ccc(Cl)c(Cl)c1	12	6	–	–	–	–	–	–	–
Cl.Cl.N[C@@H](Cc1c[nH]cn1)C(=O)Cc1ccc2ccccc2c1	12	6	Active	Dose-dependent effect	–	–	50	Non-toxic	Active
